ChEMBL document CHEMBL2331542, “Synthesis and in vitro antibacterial activity of quinolone/naphthyridone derivatives containing 3-alkoxyimino-4-(methyl)aminopiperidine scaffolds” (2013)
Converted amounts (≈) assume the structure as drawn.

Assays:
Type in all cases: functional
[1] = system: Staphylococcus aureus; experiment: Antibacterial activity against methicillin-sensitive Staphylococcus aureus isolate 12-6
How it was run: (§1)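 MIC determined in vitro by a standard technique and defined as the lowest compound concentration giving complete inhibition of bacterial growth. The Gram-positive and Gram-negative panels were tested alongside gemifloxacin, levofloxacin and ciprofloxacin reference drugs.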

[2] = system: Escherichia coli; experiment: Antibacterial activity against Escherichia coli ATCC 25922; how it was run: as §1
[3] = system: Staphylococcus aureus; experiment: Antibacterial activity against methicillin-sensitive Staphylococcus aureus isolate 12-10; how it was run: as §1
[4] = system: Staphylococcus epidermidis; experiment: Antibacterial activity against methicillin-resistant Staphylococcus epidermidis isolate 12-35
How it was run: (§2)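 MIC determined in vitro by standard techniques, defined as the lowest compound concentration giving complete inhibition of bacterial growth. Gemifloxacin, levofloxacin and ciprofloxacin were tested alongside as reference drugs.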

[5] = system: Staphylococcus epidermidis; experiment: Antibacterial activity against methicillin-sensitive Staphylococcus epidermidis isolate 12-1; how it was run: as §1
[6] = system: Streptococcus pneumoniae; experiment: Antibacterial activity against Streptococcus pneumoniae isolate 12-2; how it was run: as §1
[7] = system: Staphylococcus aureus; experiment: Antibacterial activity against Staphylococcus aureus […]; how it was run: as §1
[8] = system: Staphylococcus aureus; experiment: Antibacterial activity against methicillin-resistant Staphylococcus aureus isolate 12-3; how it was run: as §2
[9] = system: Staphylococcus epidermidis; experiment: Antibacterial activity against methicillin-sensitive Staphylococcus epidermidis isolate 12-3; how it was run: as §1
[10] = system: Pseudomonas aeruginosa; experiment: Antibacterial activity against Pseudomonas aeruginosa isolate 12-2; how it was run: as §1
[11] = system: Escherichia coli; experiment: Antibacterial activity against extended-spectrum beta-lactamase-producing Escherichia coli isolate 12-4; how it was run: as §1
[12] = system: Staphylococcus aureus; experiment: Antibacterial activity against methicillin-sensitive Staphylococcus aureus isolate 12-7; how it was run: as §1
[13] = system: Staphylococcus epidermidis; experiment: Antibacterial activity against methicillin-sensitive Staphylococcus epidermidis isolate 12-2; how it was run: as §1
[14] = system: Pseudomonas aeruginosa; experiment: Antibacterial activity against Pseudomonas aeruginosa ATCC 27853; how it was run: as §1
[15] = system: Escherichia coli; experiment: Antibacterial activity against extended-spectrum beta-lactamase-producing Escherichia coli isolate 12-1; how it was run: as §1
[16] = system: Klebsiella pneumoniae; experiment: Antibacterial activity against Klebsiella pneumoniae isolate 12-1; how it was run: as §1
[17] = system: Escherichia coli; experiment: Antibacterial activity against Escherichia coli isolate 12-5; how it was run: as §1
[18] = system: Escherichia coli; experiment: Antibacterial activity against Escherichia coli isolate 12-4; how it was run: as §1
[19] = system: Klebsiella pneumoniae; experiment: Antibacterial activity against Klebsiella pneumoniae isolate 12-4; how it was run: as §1
[20] = system: Escherichia coli; experiment: Antibacterial activity against Escherichia coli isolate 12-1; how it was run: as §1
[21] = system: Klebsiella pneumoniae; experiment: Antibacterial activity against extended-spectrum beta-lactamase-producing Klebsiella pneumoniae isolate 12-2; how it was run: as §1
[22] = system: Klebsiella pneumoniae; experiment: Antibacterial activity against extended-spectrum beta-lactamase-producing Klebsiella pneumoniae isolate 12-4; how it was run: as §1
[23] = system: Staphylococcus aureus; experiment: Antibacterial activity against methicillin-resistant Staphylococcus aureus isolate 12-13; how it was run: as §2
[24] = system: Escherichia coli; experiment: Antibacterial activity against extended-spectrum beta-lactamase-producing Escherichia coli isolate 12-2; how it was run: as §1
[25] = system: Staphylococcus epidermidis; experiment: Antibacterial activity against methicillin-resistant Staphylococcus epidermidis isolate 12-33; how it was run: as §2
[26] = system: Pseudomonas aeruginosa; experiment: Antibacterial activity against Pseudomonas aeruginosa isolate 12-1; how it was run: as §1
[27] = system: Staphylococcus aureus; experiment: Antibacterial activity against methicillin-resistant Staphylococcus aureus isolate 12-15; how it was run: as §2
[28] = system: Staphylococcus epidermidis; experiment: Antibacterial activity against methicillin-resistant Staphylococcus epidermidis isolate 12-5; how it was run: as §2
[29] = system: Klebsiella pneumoniae; experiment: Antibacterial activity against Klebsiella pneumoniae isolate 12-2; how it was run: as §1
[30] = system: Streptococcus pneumoniae; experiment: Antibacterial activity against Streptococcus pneumoniae isolate 12-5; how it was run: as §1
[31] = system: Klebsiella pneumoniae; experiment: Antibacterial activity against extended-spectrum beta-lactamase-producing Klebsiella pneumoniae isolate 12-1; how it was run: as §1

SMILES | MIC [1] | MIC [2] | MIC [3] | MIC [4] | MIC [5] | MIC [6] | MIC [7] | MIC [8] | MIC [9] | MIC [10] | MIC [11] | MIC [12] | MIC [13] | MIC [14] | MIC [15] | MIC [16] | MIC [17] | MIC [18] | MIC [19] | MIC [20] | also measured
CO/N=C1\CN(c2c(F)cc3c(=O)c(C(=O)O)cn4c3c2OC[C@@H]4C)CCC1N (some centres undefined) | 0.5 µg/mL (≈ 1.24 µM) | 8 µg/mL (≈ 19.8 µM) | 0.25 µg/mL (≈ 0.618 µM) | 0.5 µg/mL (≈ 1.24 µM) | 0.5 µg/mL (≈ 1.24 µM) | 0.5 µg/mL (≈ 1.24 µM) | 0.5 µg/mL (≈ 1.24 µM) | 1 µg/mL (≈ 2.47 µM) | 0.5 µg/mL (≈ 1.24 µM) | 16 µg/mL (≈ 39.6 µM) | 16 µg/mL (≈ 39.6 µM) | 64 µg/mL (≈ 158 µM) | 1 µg/mL (≈ 2.47 µM) | 32 µg/mL (≈ 79.1 µM) | 128 µg/mL (≈ 317 µM) | 8 µg/mL (≈ 19.8 µM) | 128 µg/mL (≈ 317 µM) | > 128 µg/mL | 1 µg/mL (≈ 2.47 µM) | 4 µg/mL (≈ 9.89 µM) | MIC [21]: 16 µg/mL (≈ 39.6 µM); MIC [22]: 128 µg/mL (≈ 317 µM); MIC [23]: 1 µg/mL (≈ 2.47 µM); MIC [24]: > 128 µg/mL; MIC [25]: 0.5 µg/mL (≈ 1.24 µM); MIC [26]: 16 µg/mL (≈ 39.6 µM); MIC [27]: 1 µg/mL (≈ 2.47 µM); MIC [28]: 0.5 µg/mL (≈ 1.24 µM); MIC [29]: 1 µg/mL (≈ 2.47 µM); MIC [30]: 0.5 µg/mL (≈ 1.24 µM); MIC [31]: 0.5 µg/mL (≈ 1.24 µM)
CNC1CCN(c2c(F)cc3c(=O)c(C(=O)O)cn(C4CC4)c3c2OC)C/C1=N\OC (centres undefined) | 0.06 µg/mL (≈ 0.139 µM) | 0.125 µg/mL (≈ 0.289 µM) | 0.06 µg/mL (≈ 0.139 µM) | 0.06 µg/mL (≈ 0.139 µM) | 0.25 µg/mL (≈ 0.578 µM) | 0.125 µg/mL (≈ 0.289 µM) | 0.25 µg/mL (≈ 0.578 µM) | 0.25 µg/mL (≈ 0.578 µM) | 0.25 µg/mL (≈ 0.578 µM) | 16 µg/mL (≈ 37 µM) | 32 µg/mL (≈ 74 µM) | 0.125 µg/mL (≈ 0.289 µM) | 0.5 µg/mL (≈ 1.16 µM) | 8 µg/mL (≈ 18.5 µM) | > 128 µg/mL | 1 µg/mL (≈ 2.31 µM) | 128 µg/mL (≈ 296 µM) | > 128 µg/mL | 0.5 µg/mL (≈ 1.16 µM) | 4 µg/mL (≈ 9.25 µM) | MIC [21]: 16 µg/mL (≈ 37 µM); MIC [22]: 0.5 µg/mL (≈ 1.16 µM); MIC [23]: 0.25 µg/mL (≈ 0.578 µM); MIC [24]: > 128 µg/mL; MIC [25]: 0.125 µg/mL (≈ 0.289 µM); MIC [26]: 16 µg/mL (≈ 37 µM); MIC [27]: 0.25 µg/mL (≈ 0.578 µM); MIC [28]: 0.06 µg/mL (≈ 0.139 µM); MIC [29]: 2 µg/mL (≈ 4.62 µM); MIC [30]: 0.125 µg/mL (≈ 0.289 µM); MIC [31]: 16 µg/mL (≈ 37 µM)
CNC1CCN(c2nc3c(cc2F)c(=O)c(C(=O)O)cn3C2CC2)C/C1=N\OC (centres undefined) | 0.25 µg/mL (≈ 0.62 µM) | 0.125 µg/mL (≈ 0.31 µM) | 0.25 µg/mL (≈ 0.62 µM) | 0.25 µg/mL (≈ 0.62 µM) | 0.5 µg/mL (≈ 1.24 µM) | 0.5 µg/mL (≈ 1.24 µM) | 0.5 µg/mL (≈ 1.24 µM) | 1 µg/mL (≈ 2.48 µM) | 0.5 µg/mL (≈ 1.24 µM) | 16 µg/mL (≈ 39.7 µM) | 16 µg/mL (≈ 39.7 µM) | 0.5 µg/mL (≈ 1.24 µM) | 2 µg/mL (≈ 4.96 µM) | 2 µg/mL (≈ 4.96 µM) | > 128 µg/mL | 0.5 µg/mL (≈ 1.24 µM) | > 128 µg/mL | > 128 µg/mL | 0.125 µg/mL (≈ 0.31 µM) | 4 µg/mL (≈ 9.92 µM) | MIC [21]: 16 µg/mL (≈ 39.7 µM); MIC [22]: 0.125 µg/mL (≈ 0.31 µM); MIC [23]: 1 µg/mL (≈ 2.48 µM); MIC [24]: > 128 µg/mL; MIC [25]: 0.06 µg/mL (≈ 0.149 µM); MIC [26]: 16 µg/mL (≈ 39.7 µM); MIC [27]: 1 µg/mL (≈ 2.48 µM); MIC [28]: 0.25 µg/mL (≈ 0.62 µM); MIC [29]: 0.5 µg/mL (≈ 1.24 µM); MIC [30]: 0.5 µg/mL (≈ 1.24 µM); MIC [31]: 16 µg/mL (≈ 39.7 µM)
CO/N=C1\CN(c2nc3c(cc2F)c(=O)c(C(=O)O)cn3C2CC2)CC1CN (centres undefined) [GEMIFLOXACIN] | 0.03 µg/mL (≈ 0.077 µM) | 0.015 µg/mL (≈ 0.0385 µM) | 0.03 µg/mL (≈ 0.077 µM) | 0.008 µg/mL (≈ 0.0205 µM) | 0.06 µg/mL (≈ 0.154 µM) | 0.25 µg/mL (≈ 0.642 µM) | < 0.008 µg/mL | 0.03 µg/mL (≈ 0.077 µM) | 0.06 µg/mL (≈ 0.154 µM) | 16 µg/mL (≈ 41.1 µM) | 2 µg/mL (≈ 5.14 µM) | 4 µg/mL (≈ 10.3 µM) | 0.25 µg/mL (≈ 0.642 µM) | 1 µg/mL (≈ 2.57 µM) | 8 µg/mL (≈ 20.5 µM) | 0.03 µg/mL (≈ 0.077 µM) | 16 µg/mL (≈ 41.1 µM) | 16 µg/mL (≈ 41.1 µM) | 0.06 µg/mL (≈ 0.154 µM) | 0.125 µg/mL (≈ 0.321 µM) | MIC [21]: 2 µg/mL (≈ 5.14 µM); MIC [22]: 2 µg/mL (≈ 5.14 µM); MIC [23]: 0.015 µg/mL (≈ 0.0385 µM); MIC [24]: 16 µg/mL (≈ 41.1 µM); MIC [25]: 4 µg/mL (≈ 10.3 µM); MIC [26]: 8 µg/mL (≈ 20.5 µM); MIC [27]: 0.03 µg/mL (≈ 0.077 µM); MIC [28]: 0.015 µg/mL (≈ 0.0385 µM); MIC [29]: 0.06 µg/mL (≈ 0.154 µM); MIC [30]: 0.25 µg/mL (≈ 0.642 µM); MIC [31]: 2 µg/mL (≈ 5.14 µM)
